Source: ChEMBL document CHEMBL4689842, “EUbOPEN Chemogenomics Library wave 1” (2021)

Key:
Assay type in all cases: toxicity, cell-based
Fibroblast [1] = assay: Multiplex assay against human fibroblast
In short: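 Tubulin, mitochondrial-mass and membrane-permeability phenotypes are per cents of healthy-nucleus cells. Cells were gated by CellPathfinder machine learning into Hoechst high-intensity objects or normal cells, normal cells into healthy, pyknosed or fragmented nuclei, and pyknosed cells into mitotic or apoptotic. Before that, live cells stained at seeding with Hoechst33342, BioTracker Green Microtubule Cytoskeleton Dye, MitoTracker Red and Annexin V Alexa Fluor 680 were imaged on a CQ1 microscope at 37°C and 5% CO2 after compound addition.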

HEK-293T = assay: Incucyte cell viability with HEK293T; settings: human, 10 µM, compound concentration 10 uM; also: filed as whole numbers so only -1 and 0 and 1 occur
Fibroblast [2] = assay: Incucyte cell viability with human fibroblast; settings: 10 µM, compound concentration 10 uM; also: filed as whole numbers so only -1 and 0 and 1 occur
U2OS = assay: Incucyte cell viability with U2OS; settings: human, 10 µM, compound concentration 10 uM; also: filed as whole numbers so only -1 and 0 and 1 occur
[3] = 12 h, 1 µM, compound concentration 1 uM, replicate 1
[4] = 12 h, 1 µM, compound concentration 1 uM, replicate 2
[5] = 12 h, 10 µM, compound concentration 10 uM, replicate 1
[6] = 12 h, 10 µM, compound concentration 10 uM, replicate 2
[7] = 24 h, 1 µM, compound concentration 1 uM, replicate 1
[8] = 24 h, 1 µM, compound concentration 1 uM, replicate 2
[9] = 24 h, 10 µM, compound concentration 10 uM, replicate 1
[10] = 24 h, 10 µM, compound concentration 10 uM, replicate 2
[11] = 48 h, 1 µM, compound concentration 1 uM, replicate 1
[12] = 48 h, 1 µM, compound concentration 1 uM, replicate 2
[13] = 48 h, 10 µM, compound concentration 10 uM, replicate 1
[14] = 48 h, 10 µM, compound concentration 10 uM, replicate 2
[15] = 0 h, replicate number 1, timepoint 0 hours
[16] = 6 h, replicate number 1, timepoint 6 hours
[17] = 12 h, replicate number 1, timepoint 12 hours
[18] = 18 h, replicate number 1, timepoint 18 hours
[19] = 24 h, replicate number 1, timepoint 24 hours

CC(Cc1ccc(O)c(O)c1)C(C)Cc1ccc(O)c(O)c1 (centres undefined) [NORDIHYDROGUAIARETIC ACID]
Population Apoptotic (%) (Fibroblast [1]; [3]): 66%
Population Fragmented Nuclei (%) (Fibroblast [1]; [3]): 19%
Population Healthy Nuclei (%) (Fibroblast [1]; [3]): 50%
Population Hoechst High Intensity Objects (%) (Fibroblast [1]; [3]): 5%
Population Membrane Permeable-Phenotype (%) (Fibroblast [1]; [3]): 19%
Population Mitochondria Different-Phenotype (%) (Fibroblast [1]; [3]): 4%
Population Mitotic Cells (%) (Fibroblast [1]; [3]): 33%
Population Normal (%) (Fibroblast [1]; [3]): 94%
Population Pyknosed Nuclei (%) (Fibroblast [1]; [3]): 29%
Population Tubulin-Different-Phenotype (%) (Fibroblast [1]; [3]): 19%
Total Cell Count (Fibroblast [1]; [3]): 170
Population Apoptotic (%) (Fibroblast [1]; [4]): 0%
Population Fragmented Nuclei (%) (Fibroblast [1]; [4]): 3%
Population Healthy Nuclei (%) (Fibroblast [1]; [4]): 93%
Population Hoechst High Intensity Objects (%) (Fibroblast [1]; [4]): 15%
Population Membrane Permeable-Phenotype (%) (Fibroblast [1]; [4]): 0%
Population Mitochondria Different-Phenotype (%) (Fibroblast [1]; [4]): 1%
Population Mitotic Cells (%) (Fibroblast [1]; [4]): 100%
Population Normal (%) (Fibroblast [1]; [4]): 84%
Population Pyknosed Nuclei (%) (Fibroblast [1]; [4]): 3%
Population Tubulin-Different-Phenotype (%) (Fibroblast [1]; [4]): 25%
Population Apoptotic (%) (Fibroblast [1]; [5]): 87%
Population Fragmented Nuclei (%) (Fibroblast [1]; [5]): 19%
Population Healthy Nuclei (%) (Fibroblast [1]; [5]): 46%
Population Hoechst High Intensity Objects (%) (Fibroblast [1]; [5]): 14%
Population Membrane Permeable-Phenotype (%) (Fibroblast [1]; [5]): 18%
Population Mitochondria Different-Phenotype (%) (Fibroblast [1]; [5]): 6%
Population Mitotic Cells (%) (Fibroblast [1]; [5]): 12%
Population Normal (%) (Fibroblast [1]; [5]): 85%
Population Pyknosed Nuclei (%) (Fibroblast [1]; [5]): 33%
Population Tubulin-Different-Phenotype (%) (Fibroblast [1]; [5]): 13%
Population Apoptotic (%) (Fibroblast [1]; [6]): 0%
Population Fragmented Nuclei (%) (Fibroblast [1]; [6]): 2%
Population Healthy Nuclei (%) (Fibroblast [1]; [6]): 91%
Population Hoechst High Intensity Objects (%) (Fibroblast [1]; [6]): 6%
Population Membrane Permeable-Phenotype (%) (Fibroblast [1]; [6]): 2%
Population Mitochondria Different-Phenotype (%) (Fibroblast [1]; [6]): 10%
Population Mitotic Cells (%) (Fibroblast [1]; [6]): 100%
Population Normal (%) (Fibroblast [1]; [6]): 93%
Population Pyknosed Nuclei (%) (Fibroblast [1]; [6]): 5%
Population Tubulin-Different-Phenotype (%) (Fibroblast [1]; [6]): 38%
Total Cell Count (Fibroblast [1]; [6]): 70
Population Apoptotic (%) (Fibroblast [1]; [7]): 50%
Population Fragmented Nuclei (%) (Fibroblast [1]; [7]): 20%
Population Healthy Nuclei (%) (Fibroblast [1]; [7]): 63%
Population Hoechst High Intensity Objects (%) (Fibroblast [1]; [7]): 6%
Population Membrane Permeable-Phenotype (%) (Fibroblast [1]; [7]): 22%
Population Mitochondria Different-Phenotype (%) (Fibroblast [1]; [7]): 3%
Population Mitotic Cells (%) (Fibroblast [1]; [7]): 50%
Population Normal (%) (Fibroblast [1]; [7]): 93%
Population Pyknosed Nuclei (%) (Fibroblast [1]; [7]): 16%
Population Tubulin-Different-Phenotype (%) (Fibroblast [1]; [7]): 25%
Total Cell Count (Fibroblast [1]; [7]): 165
Population Apoptotic (%) (Fibroblast [1]; [8]): 0%
Population Fragmented Nuclei (%) (Fibroblast [1]; [8]): 2%
Population Healthy Nuclei (%) (Fibroblast [1]; [8]): 94%
Population Hoechst High Intensity Objects (%) (Fibroblast [1]; [8]): 7%
Population Membrane Permeable-Phenotype (%) (Fibroblast [1]; [8]): 0%
Population Mitochondria Different-Phenotype (%) (Fibroblast [1]; [8]): 8%
Population Mitotic Cells (%) (Fibroblast [1]; [8]): 100%
Population Normal (%) (Fibroblast [1]; [8]): 92%
Population Pyknosed Nuclei (%) (Fibroblast [1]; [8]): 2%
Population Tubulin-Different-Phenotype (%) (Fibroblast [1]; [8]): 23%
Population Apoptotic (%) (Fibroblast [1]; [9]): 87%
Population Fragmented Nuclei (%) (Fibroblast [1]; [9]): 18%
Population Healthy Nuclei (%) (Fibroblast [1]; [9]): 62%
Population Hoechst High Intensity Objects (%) (Fibroblast [1]; [9]): 17%
Population Membrane Permeable-Phenotype (%) (Fibroblast [1]; [9]): 7%
Population Mitochondria Different-Phenotype (%) (Fibroblast [1]; [9]): 5%
Population Mitotic Cells (%) (Fibroblast [1]; [9]): 12%
Population Normal (%) (Fibroblast [1]; [9]): 82%
Population Pyknosed Nuclei (%) (Fibroblast [1]; [9]): 19%
Population Tubulin-Different-Phenotype (%) (Fibroblast [1]; [9]): 7%
Population Apoptotic (%) (Fibroblast [1]; [10]): 16%
Population Fragmented Nuclei (%) (Fibroblast [1]; [10]): 2%
Population Healthy Nuclei (%) (Fibroblast [1]; [10]): 90%
Population Hoechst High Intensity Objects (%) (Fibroblast [1]; [10]): 5%
Population Membrane Permeable-Phenotype (%) (Fibroblast [1]; [10]): 1%
Population Mitochondria Different-Phenotype (%) (Fibroblast [1]; [10]): 9%
Population Mitotic Cells (%) (Fibroblast [1]; [10]): 83%
Population Normal (%) (Fibroblast [1]; [10]): 94%
Population Pyknosed Nuclei (%) (Fibroblast [1]; [10]): 7%
Population Tubulin-Different-Phenotype (%) (Fibroblast [1]; [10]): 61%
Population Apoptotic (%) (Fibroblast [1]; [11]): 60%
Population Fragmented Nuclei (%) (Fibroblast [1]; [11]): 20%
Population Healthy Nuclei (%) (Fibroblast [1]; [11]): 75%
Population Hoechst High Intensity Objects (%) (Fibroblast [1]; [11]): 8%
Population Membrane Permeable-Phenotype (%) (Fibroblast [1]; [11]): 25%
Population Mitochondria Different-Phenotype (%) (Fibroblast [1]; [11]): 0%
Population Mitotic Cells (%) (Fibroblast [1]; [11]): 40%
Population Normal (%) (Fibroblast [1]; [11]): 91%
Population Pyknosed Nuclei (%) (Fibroblast [1]; [11]): 3%
Population Tubulin-Different-Phenotype (%) (Fibroblast [1]; [11]): 16%
Total Cell Count (Fibroblast [1]; [11]): 162
Population Apoptotic (%) (Fibroblast [1]; [12]): 66%
Population Fragmented Nuclei (%) (Fibroblast [1]; [12]): 25%
Population Healthy Nuclei (%) (Fibroblast [1]; [12]): 70%
Population Hoechst High Intensity Objects (%) (Fibroblast [1]; [12]): 20%
Population Membrane Permeable-Phenotype (%) (Fibroblast [1]; [12]): 17%
Population Mitotic Cells (%) (Fibroblast [1]; [12]): 33%
Population Normal (%) (Fibroblast [1]; [12]): 80%
Population Pyknosed Nuclei (%) (Fibroblast [1]; [12]): 4%
Population Tubulin-Different-Phenotype (%) (Fibroblast [1]; [12]): 21%
Total Cell Count (Fibroblast [1]; [12]): 90
Population Apoptotic (%) (Fibroblast [1]; [13]): 92%
Population Fragmented Nuclei (%) (Fibroblast [1]; [13]): 33%
Population Healthy Nuclei (%) (Fibroblast [1]; [13]): 52%
Population Hoechst High Intensity Objects (%) (Fibroblast [1]; [13]): 15%
Population Membrane Permeable-Phenotype (%) (Fibroblast [1]; [13]): 6%
Population Mitotic Cells (%) (Fibroblast [1]; [13]): 7%
Population Normal (%) (Fibroblast [1]; [13]): 84%
Population Pyknosed Nuclei (%) (Fibroblast [1]; [13]): 14%
Population Tubulin-Different-Phenotype (%) (Fibroblast [1]; [13]): 0%
Population Apoptotic (%) (Fibroblast [1]; [14]): 100%
Population Fragmented Nuclei (%) (Fibroblast [1]; [14]): 20%
Population Healthy Nuclei (%) (Fibroblast [1]; [14]): 77%
Population Hoechst High Intensity Objects (%) (Fibroblast [1]; [14]): 11%
Population Membrane Permeable-Phenotype (%) (Fibroblast [1]; [14]): 9%
Population Mitochondria Different-Phenotype (%) (Fibroblast [1]; [14]): 0%
Population Mitotic Cells (%) (Fibroblast [1]; [14]): 0%
Population Normal (%) (Fibroblast [1]; [14]): 88%
Population Pyknosed Nuclei (%) (Fibroblast [1]; [14]): 1%
Population Tubulin-Different-Phenotype (%) (Fibroblast [1]; [14]): 2%
Growth Rate (HEK-293T; [15]): 1
Growth Rate (HEK-293T; 0 h, replicate number 2, timepoint 0 hours): 0
Growth Rate (HEK-293T; [16]): 0
Growth Rate (HEK-293T; [17]): 0
Growth Rate (HEK-293T; [18]): 0
Growth Rate (HEK-293T; [19]): 0
Growth Rate (Fibroblast [2]; [15]): 0
Growth Rate (Fibroblast [2]; [16]): 0
Growth Rate (Fibroblast [2]; [17]): 0
Growth Rate (Fibroblast [2]; [18]): 0
Growth Rate (Fibroblast [2]; [19]): 0
Growth Rate (U2OS; [15]): 0
Growth Rate (U2OS; 6 h, replicate number 2, timepoint 6 hours): 0
Growth Rate (U2OS; [17]): 0
Growth Rate (U2OS; [18]): 0
Growth Rate (U2OS; [19]): 0
